This note sets out measurements from ChEMBL document CHEMBL1153504, “Short-acting 5-(trifluoromethyl)pyrido[4,3-d]pyrimidin-4(3H)-one derivatives as orally-active calcium-sensing receptor antagonists” (Bioorg Med Chem Lett, 2009).

Series [1] in a line: Antagonist activity at human calcium receptor expressed in HEK293 cells assessed as inhibition of extracellular calcium-induced release of intracellular calcium strores into cytosol by FLIPR assay. The format is functional, cell-based.
For series [2], the target named is Voltage-gated inwardly rectifying potassium channel KCNH2 (Homo sapiens, UniProt Q12809). Put plainly: Inhibition of human ERG.
Voltage-gated inwardly rectifying potassium channel KCNH2, sequence (Q12809 whole entry): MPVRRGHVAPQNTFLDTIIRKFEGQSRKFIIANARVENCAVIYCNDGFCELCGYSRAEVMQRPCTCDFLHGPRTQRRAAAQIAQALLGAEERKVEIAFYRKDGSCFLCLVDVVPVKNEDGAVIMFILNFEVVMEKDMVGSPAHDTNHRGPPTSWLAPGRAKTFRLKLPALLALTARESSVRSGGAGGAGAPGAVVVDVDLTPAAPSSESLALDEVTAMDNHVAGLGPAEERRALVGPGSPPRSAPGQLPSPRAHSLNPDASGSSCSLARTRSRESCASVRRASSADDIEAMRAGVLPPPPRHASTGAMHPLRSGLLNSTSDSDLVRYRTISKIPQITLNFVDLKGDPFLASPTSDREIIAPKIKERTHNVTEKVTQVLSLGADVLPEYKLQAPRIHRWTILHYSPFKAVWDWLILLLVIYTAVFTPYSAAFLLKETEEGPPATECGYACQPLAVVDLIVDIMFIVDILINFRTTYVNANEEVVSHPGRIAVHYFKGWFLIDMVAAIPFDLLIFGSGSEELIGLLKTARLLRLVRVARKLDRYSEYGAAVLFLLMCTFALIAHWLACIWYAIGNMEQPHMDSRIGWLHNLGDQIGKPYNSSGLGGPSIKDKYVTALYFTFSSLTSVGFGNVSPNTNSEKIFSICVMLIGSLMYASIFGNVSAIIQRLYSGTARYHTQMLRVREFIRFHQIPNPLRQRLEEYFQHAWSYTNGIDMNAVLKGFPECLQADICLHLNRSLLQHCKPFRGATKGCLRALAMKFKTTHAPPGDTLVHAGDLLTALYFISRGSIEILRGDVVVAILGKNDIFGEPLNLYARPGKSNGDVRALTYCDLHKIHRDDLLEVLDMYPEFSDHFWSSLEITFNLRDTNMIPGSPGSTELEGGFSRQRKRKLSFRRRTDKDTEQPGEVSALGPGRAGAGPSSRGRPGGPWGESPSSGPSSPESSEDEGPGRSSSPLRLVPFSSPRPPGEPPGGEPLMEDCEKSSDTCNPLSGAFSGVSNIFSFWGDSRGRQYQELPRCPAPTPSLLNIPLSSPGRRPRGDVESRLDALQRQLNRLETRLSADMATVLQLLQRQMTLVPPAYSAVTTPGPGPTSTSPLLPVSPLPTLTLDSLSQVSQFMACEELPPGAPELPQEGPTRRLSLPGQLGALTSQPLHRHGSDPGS
The nature of series [3]: Half life in human. It counts as ADME, organism-based. The note with it: in vivo.
Series [4] deals with Rattus norvegicus. Put plainly: Induction of bone formation in Sprague-Dawley rat assessed as transient stimulation of PTH level in plasma at dose 10 mg/kg, po administered for 5 days measured on day 5 by ELISA. It counts as functional, organism-based. More on the design: dose 10 mg/kg. On the technique in general: An ELISA detects its analyte on a solid surface through an enzyme-linked reagent.

Series [5] in a line: Tmax in Sprague-Dawley rat at 1 mg/kg, iv. The format is ADME, organism-based. Set-up: dose 1 mg/kg, route intravenous. As to conditions: in vivo. Summed up: (§1)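 Male Sprague-Dawley rats, n = 2–5. iv dosing in glycerol formal containing 2% DMSO; po dosing as a spray dried dispersion. Plasma compound levels followed for PK parameters.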
In series [6] the test system is Rattus norvegicus. Kind of series: Induction of bone formation in Sprague-Dawley rat assessed as stimulation of PTH level in plasma at dose 10 mg/kg, po by ELISA. The format is functional. Summed up: (§2)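 Male Sprague-Dawley rats, n = 5/6, given a single iv or po dose. Plasma PTH 1-84 measured by an ELISA specific for full-length rat PTH 1-84. Earliest sampling at ~2 min; comparison against baseline in vehicle-treated animals.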

Series [7] concerns Rattus norvegicus. Kind of series: Induction of bone formation in Sprague-Dawley rat assessed as sustained elevation of PTH level in plasma at dose 10 mg/kg, po administered for 5 days measured on day 5 by ELISA. The format is functional, organism-based. More on the design: dose 10 mg/kg.
Series [8] is described as follows: Plasma clearance in Sprague-Dawley rat at 1 mg/kg, iv. It counts as ADME, organism-based. Set-up: dose 1 mg/kg, route intravenous. Summed up: as §1
The species entered for series [9] is Rattus norvegicus. Kind of series: Ratio of half life for 1-aminobenzotriazole led P450 inactivator pretreated Sprague-Dawley rat to half life for normal Sprague-Dawley rat. The format is ADME, organism-based. The note with it: in vivo.
Series [10] in a line: Cmax in Sprague-Dawley rat at 10 mg/kg, po. The note with it: in vivo. More on the design: dose 10 mg/kg, route oral. The format is ADME, organism-based. In short, it runs like this: as §1
Series [11] is described as follows: Cmax in Sprague-Dawley rat at 1 mg/kg, iv. The format is ADME, organism-based. Set-up: dose 1 mg/kg, route intravenous. The note with it: in vivo. Summed up: as §1
Series [12] has as its system Rattus norvegicus. Put plainly: Induction of bone formation in Sprague-Dawley rat assessed as transient stimulation of PTH level in plasma at dose 10 mg/kg, po on day 1 by ELISA. It counts as functional, organism-based. Set-up: dose 10 mg/kg.
Series [13] in a line: Plasma clearance in 1-aminobenzotriazole led P450 inactivator pretreated Sprague-Dawley rat at 1 mg/kg, iv. It counts as ADME, organism-based. Set-up: dose 1 mg/kg, route intravenous.
Series [14] in a line: (§3) Volume of distribution at steady state in Sprague-Dawley rat at 1 mg/kg, iv. More on the design: dose 1 mg/kg, route intravenous. The format is ADME, organism-based. As to conditions: Sprague-Dawley, in vivo, read-out: Vdss. In short, it runs like this:
as §1

Series [15] is filed under the species Rattus norvegicus. Kind of series: Ratio of AUC for 1-aminobenzotriazole led P450 inactivator pretreated Sprague-Dawley rat to AUC for normal Sprague-Dawley rat. The format is ADME, organism-based. As to conditions: in vivo.
Series [16] has as its system Rattus norvegicus. Put plainly: Induction of bone formation in Sprague-Dawley rat assessed as stimulation of PTH level in plasma at 1 mg/kg, iv after 2 mins by ELISA. It counts as functional. Summed up: as §2
A short description of series [17]: (§4) Terminal half life in Sprague-Dawley rat at 1 mg/kg, iv. The note with it: Sprague-Dawley, in vivo, read-out: beta t1/2 (converted). It counts as ADME, organism-based. More on the design: dose 1 mg/kg, route intravenous. In short, it runs like this:
as §1

Series [18] is described as follows: AUC in Sprague-Dawley rat at 1 mg/kg, iv. The format is ADME, organism-based. More on the design: dose 1 mg/kg, route intravenous. The note with it: plasma. In short, it runs like this: as §1
Series [19] concerns Rattus norvegicus. The description is as §3. The note with it: in vivo. The format is ADME, organism-based. Set-up: dose 1 mg/kg, route intravenous. In short, it runs like this: as §1
For series [20], the system named is Rattus norvegicus. The description is as §4. It counts as ADME, organism-based. More on the design: dose 1 mg/kg, route intravenous. As to conditions: in vivo. Summed up: as §1
Series [21] deals with Rattus norvegicus. Kind of series: Induction of bone formation in Sprague-Dawley rat assessed as stimulation of PTH level in plasma at 1 mg/kg, iv after 2 mins relative by ELISA to basal level. It counts as functional. In short, it runs like this:
as §2

As usually defined, the IC50 is the midpoint of a concentration-inhibition curve. The Tmax is the time from dosing to the highest level. As a reminder, the clearance is the rate of elimination divided by the concentration. By Cmax is commonly meant the highest concentration seen after dosing. The AUC is concentration integrated over time. Read a high AUC as high exposure. What is called Vdss is the apparent volume that relates the amount in the body to the concentration in plasma or blood. High values mean extensive tissue distribution, low ones confinement near the circulation.

Calls of active or inactive are those of the source. The calls are words filed in the database; no cut-off is given here.

In the case of `C[C@H](Cc1ccccc1)n1c(-c2cscn2)nc2ccnc(C(F)(F)F)c2c1=O`, the IC50 in series [1] was found to be 0.216 µM.
Consider `O=c1c2c(Cl)nccc2nc(-c2ccccc2O)n1CCc1ccccc1`, for which the IC50 in [1] turned out to be 0.106 µM.
Turning to `CC(C)(Cc1ccc2ccccc2c1)NC[C@@H](O)COc1cccc(Cl)c1C#N`, the result in [2] was Active. The compound also gave a half-life in [3] of 480 min.
Consider `O=c1c2c(C(F)(F)F)nccc2nc(-c2cccc(F)c2O)n1CCc1ccccc1`, for which, in series [1], the IC50 stood at 0.61 µM.
Turning to `CC(C)Oc1nccc2nc(-c3ccccc3O)n(CCc3ccccc3)c(=O)c12`, the IC50 in series [1] was found to be 0.224 µM.
Turning to `O=c1c2c(C(F)(F)F)nccc2nc(-c2ccccc2Cl)n1CCc1ccccc1`, the IC50 in series [1] was found to be 1.07 µM.
In the case of `C[C@H](Cc1ccccc1)n1c(-c2ccccc2O)nc2ccnc(C(F)(F)F)c2c1=O`, the outcome in the series on Rattus norvegicus [4] and in the series with Rattus norvegicus [12] was Active. The Tmax in [5] worked out at 30 min. The Activity was 620 pg/mL with Rattus norvegicus [6] and 921 pg/mL in the series on Rattus norvegicus [16]. The outcome in the series on Rattus norvegicus [7] was inactive. Also, the clearance in series [8] turned out to be 1.93 L/h/kg; in series [13], 0.468 L/h/kg. The Ratio in the series listed under Rattus norvegicus [9] turned out to be 7; in the series listed under Rattus norvegicus [15], 4. Also, the peak concentration (Cmax) was found to be 0.35 µg/mL in series [10] and 0.125 µg/mL in series [11]. Also, the Vd in series [14] turned out to be 1.4 L/kg. Also, the IC50 in [1] came to 0.041 µM. Besides, the half-life in series [17] was 36 min. Further, in series [18], the area under the curve (AUC) is 0.518 µg·h/mL.
`C[C@H](Cc1ccccc1)n1c(-c2cccc(F)c2O)nc2ccnc(C(F)(F)F)c2c1=O`: the clearance in [8] came to 1.9 L/h/kg. Also, the Vd in series [14] stood at 3.6 L/kg. Also, in series [1], the 50% inhibitory concentration (IC50) turned out to be 0.025 µM. In [17], the half-life was 91.8 min. In addition, the AUC in series [18] was 0.528 µg·h/mL.
Take `Cc1nccc2nc(-c3ccccc3O)n(CCc3ccccc3)c(=O)c12`: the IC50 in series [1] is 2.99 µM.
As for `COc1ccccc1CCn1c(-c2ncccc2O)nc2ccnc(C(F)(F)F)c2c1=O`, in series [1], the IC50 is 0.076 µM.
`C[C@H](Cc1ccccc1)n1c(-c2ncccc2Cl)nc2ccnc(C(F)(F)F)c2c1=O` gave a Vdss with Rattus norvegicus [19] of 6 L/kg. In addition, the half-inhibitory concentration (IC50) in [1] came out at 0.079 µM. Also, the “beta t1/2” value in the series with Rattus norvegicus [20] worked out at 57 min. The AUC in series [18] was found to be 0.81 µg·h/mL.
Turning to `C[C@H](Cc1ccccc1)n1c(-c2ccccc2Cl)nc2ccnc(C(F)(F)F)c2c1=O`, in [1], the IC50 is 0.152 µM.
As for `Cc1cccnc1-c1nc2ccnc(C(F)(F)F)c2c(=O)n1[C@H](C)Cc1ccccc1`, the 50% inhibitory concentration (IC50) in [1] was 0.226 µM.
On the same count and under the same terms, the value for `O=c1c2c(C(F)(F)F)nccc2nc(-c2ccccc2O)n1CCc1ccccc1` was 0.05 µM.
On to `C[C@H](Cc1ccccc1)n1c(-c2ncccc2C(F)(F)F)nc2ccnc(C(F)(F)F)c2c1=O`, for which the time to peak (Tmax) in [5] was determined as 78 min. Moreover, the values for the Cmax in [10] and in [11] were 0.45 µg/mL and 0.1 µg/mL, respectively. The distribution volume (Vdss) in the series with Rattus norvegicus [19] amounted to 2.9 L/kg. The half-inhibitory concentration (IC50) in [1] turned out to be 0.064 µM. Also, in the series on Rattus norvegicus [20], the “beta t1/2” value was determined as 48 min. The same compound returned an AUC in series [18] of 1.2 µg·h/mL.
`O=c1c2c(OC3CCC3)nccc2nc(-c2ccccc2O)n1CCc1ccccc1`: in series [1], the half-maximal inhibitory concentration (IC50) was 0.435 µM.
`O=c1c2c(C(F)(F)F)nccc2nc(-c2ncccc2O)n1CCC1CCCCC1` showed a clearance in [8] of 2.15 L/h/kg. Moreover, the Vd in [14] came to 3.2 L/kg. Further, the half-maximal inhibitory concentration (IC50) in [1] was 0.036 µM. Further, the half-life in series [17] was 37.2 min. Also, the exposure (AUC) in [18] is 0.489 µg·h/mL.
Regarding `C[C@H](Cc1ccc(F)c(F)c1)n1c(-c2ncccc2O)nc2ccnc(C(F)(F)F)c2c1=O`, the result in the series with Rattus norvegicus [4] and in the series on Rattus norvegicus [12] was Active. Also, the time to peak (Tmax) in [5] came to 18 min. Besides, the values for the Activity in the series on Rattus norvegicus [6] and in the series on Rattus norvegicus [16] were 599 pg/mL and 1303 pg/mL, respectively. In the series on Rattus norvegicus [7], the result was inactive. Further, the clearance in series [8] is 2.79 L/h/kg. In addition, the results for the Cmax in series [10] and in [11] were 0.165 µg/mL and 0.133 µg/mL, respectively. For the same compound, the “fold change (FC)” value in the series on Rattus norvegicus [21] is 10. Also, the Vd in series [14] worked out at 8.6 L/kg. Moreover, the IC50 in series [1] was 0.008 µM. Moreover, the half-life in series [17] is 234 min. The same compound returned an AUC in series [18] of 0.364 µg·h/mL.
Regarding `O=c1c2c(C(F)(F)F)nccc2nc(-c2ncccc2O)n1CCc1ccccc1F`, the half-inhibitory concentration (IC50) in [1] was 0.151 µM.
Same read-out and setting: the value for `C[C@H](Cc1ccccc1)n1c(-c2ncccc2O)nc2ccnc(C(F)(F)F)c2c1=O` was 0.022 µM; that for `O=c1c2c(C(F)(F)F)nccc2nc(-c2cscn2)n1CCc1ccccc1` was 0.656 µM; that for `CC(=O)Nc1cccnc1-c1nc2ccnc(C(F)(F)F)c2c(=O)n1[C@H](C)Cc1ccccc1` was 0.019 µM.
On the same count and under the same terms, with `C[C@@H](Cc1ccccc1)n1c(-c2ccccc2O)nc2ccnc(C(F)(F)F)c2c1=O` the figure was 0.158 µM; with `O=c1c2c(N3CCCC3)nccc2nc(-c2ccccc2O)n1CCc1ccccc1`, 5.32 µM; with `O=c1c2c(C(F)(F)F)nccc2nc(-c2ccccc2O)n1CCc1ccccc1F`, 0.132 µM.
